Screening results (PubChem BioAssay)
In the library only some 2.6% were active in any assay of this set; here they are far more common.
WT yeast gro inh – growth inhibition of WT yeast, mitochondrial fusion screen; AID 1362; 190,000 compounds, 2.1% hits; inhibition, % at 10 µM; mitochondrial fusion phenotypic screen, WT strain; in the data active means inhibition above about 58%; tested in S. cerevisiae
TNAP inh no acc – inhibitors of human TNAP without phosphate acceptor. P05186. purified TNAP, CDP-star luminescence, 30 min. inhibition, % at 20 µM. 200,000 compounds, 0.26% hits;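 active means tissue-nonspecific alkaline phosphatase inhibition above about 50% at 20 µM in the single-dose screen, limit read from the data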;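 further: 0% = DMSO negative control and 100% = EDTA positive control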
Target sequence (P05186 whole entry, looked up): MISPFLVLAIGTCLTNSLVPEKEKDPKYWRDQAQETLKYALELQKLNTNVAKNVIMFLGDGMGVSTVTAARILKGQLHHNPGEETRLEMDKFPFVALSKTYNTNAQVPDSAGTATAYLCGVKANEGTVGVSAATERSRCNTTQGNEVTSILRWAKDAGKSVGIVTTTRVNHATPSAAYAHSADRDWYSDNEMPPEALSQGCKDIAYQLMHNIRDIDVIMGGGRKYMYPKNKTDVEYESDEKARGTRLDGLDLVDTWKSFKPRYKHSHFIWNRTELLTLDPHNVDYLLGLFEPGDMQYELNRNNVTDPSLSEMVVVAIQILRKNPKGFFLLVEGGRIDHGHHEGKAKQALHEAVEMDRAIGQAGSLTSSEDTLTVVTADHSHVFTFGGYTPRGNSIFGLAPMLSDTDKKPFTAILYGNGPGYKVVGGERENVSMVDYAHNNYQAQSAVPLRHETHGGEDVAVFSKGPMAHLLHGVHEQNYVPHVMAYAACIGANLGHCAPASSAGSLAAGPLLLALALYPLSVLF
TNAP act hi DEA – TNAP (human) activation, high acceptor; purified TNAP, CDP-star luminescence, 1 M DEA, 30 min; active compounds read high; 0 = EDTA background, 1 = DMSO-only activity; activation factor at 20 µM; 200,000 tested, under 10 active; AID 1136; P05186;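 active means activation factor at least 2 at 20 µM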
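Control set: EDTA negative control, DMSO positive control / Assay system: human TNAP / Quantity: TNAP 1/800 final / Evaluation: TNAP activation factor scaled between EDTA and DMSO control wells / Measured by: luminescent substrate turnover signal / Compound dosing: one dose, 20 µM / Times: 30 min enzyme reaction at room temperature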
Arbovirus inh – blocks arbovirus infection; inhibition, % at 10 µM; AID 1251; 200,000 compounds, 0.37% hits; arbovirus infection cell-based antiviral screen; in the data active means inhibition above about 30%
TNAP inh hi DEA – TNAP (human) inhibition, high acceptor. purified TNAP, CDP-star luminescence, 1 M DEA. AID 1135. P05186. 200,000 compounds, 0.03% hits. inhibition, % at 20 µM;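 active means over 50% inhibition of tissue-nonspecific alkaline phosphatase at 20 µM in the single-dose screen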;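 further: plate controls were DMSO wells for no effect and EDTA-quenched wells as full inhibition for full effect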
Numbers without * were called inactive.

SMILES	WT yeast gro inh	TNAP inh no acc	TNAP act hi DEA	Arbovirus inh	TNAP inh hi DEA
O=[N+]([O-])c1ccccc1NC(=S)N/N=C/c1ccc(O)c(O)c1	7	85*	0.8	-11	20
O=C(O)c1ccccc1C(=O)c1ccc2c(c1)N(Cc1ccc(Cl)c(Cl)c1)C(=O)CO2	63*	-6	1	8	1
O=C(Nc1cccc(Cl)c1)N(Cc1nc2ccccc2c(=O)[nH]1)C1CCCC1	3	-9	1.1	3	-7
Cc1cc(Br)c(Cl)cc1NC(=O)CN1C(=O)C2C3CC(c4ccccc4)C(C3)C2C1=O (stereo not given)	70*	-6	1	-37	-5
CN1/C(=C\C(=O)Nc2cccc(Cl)c2)C(C)(C)c2ccccc21	78*	-16	1	-17	-1
CCCCCOc1ccc(CSc2n[nH]c(C)n2)cc1	80*	-5	1	13	-2
O=C(Nc1ccc(N2CCCCC2)cc1)c1ccccn1	61*	-18	1	-8	-5
CC12COC3(C(=O)Nc4ccc5ccccc5c4)CC1CCC32C (stereo not given)	77*	-2	1	8	-5
NS(=O)(=O)c1cccnc1Nc1c(Cl)cccc1Cl	22	58*	0.5	-6	52*
Cc1ccc(NC(=O)c2cc(C)n(-c3cccc(C)c3)c2C)cc1	62*	-17	1	-3	-4
COc1ccc(C(C(=O)NC2CCCC2)N(Cc2ccccc2)C(=O)c2nsc(Cl)c2Cl)cc1 (stereo not given)	63*	-1	1.1	-24	-5
Cc1onc(-c2ccccc2Cl)c1C(=O)NC(=S)Nc1ccccc1F	70*	1	1	12	-4
Cc1cc(C)n(C(=O)CCCn2cc([N+](=O)[O-])cn2)n1	2	-3	1	4	3
Cn1c(-n2c(CCCN3C(=O)c4ccccc4C3=O)nc3ccccc3c2=O)nc2ccccc21	2	-5	1	-6	-2
CC1C/C(=N\NC(=S)NC(C)C)CC(C)(C)C1 (stereo not given)	65*	-9	1	-10	-1
CC(C)c1ccc(C2CC(=O)c3cnc(N4CCc5ccccc5C4)nc3C2)cc1 (stereo not given)	58*	-7	1	-7	0
Cc1ccc(C(=O)c2ccccc2C(=O)OCC(=O)Nc2ccc(SC(F)F)cc2)cc1	37	3	1	8	-4
Clc1ccc(-c2noc(CN3CCN(c4ccccc4)CC3)n2)cc1	18	-8	1	7	-1
COc1cc(OC)cc(C(=O)N2CCC(n3c(C)nc4cc(F)ccc43)CC2)c1	69*	-12	1.1	10	-9
CCCN(CCC)c1cc(Cl)nc(N)n1	-14	-14	1	-1	-4
O=C(CSCC(=O)N1CCN(c2ccccc2)CC1)Nc1nc(-c2ccc(Cl)s2)cs1	22	0	1	3	-3
O=P(O)(O)c1ccccc1OCCOCCOc1ccccc1P(=O)(O)O	-7	72*	1	2	3
CCCCCOC(=O)c1ccccc1C(=O)O	-7	0	1	-2	0
CC(Oc1ccc(Cl)cc1Cl)C(=O)NCCCCc1ccccc1 (stereo not given)	61*	-11	1	21	-4
C=CCN=c1scc(-c2ccccc2)n1/N=C/c1ccccn1	75*	-9	1	32*	-1
SMILES	WT yeast gro inh	TNAP inh no acc	TNAP act hi DEA	Arbovirus inh	TNAP inh hi DEA
CCOc1ccc2[nH]cc(C(=O)NCCCN3CCOCC3)c(=O)c2c1	-11	-8	1.1	8	-6
C=C(C(=O)c1ccccc1)C(C)C(=C)C(=O)c1ccccc1	51	-6	1	-21	-1
CCCOC(=O)c1ccc(Oc2cn[nH]c2-c2ccc(OCC)cc2O)cc1	-12	-4	1	-29	-1
CCn1c(CSc2nc3ccccc3s2)nc2ccccc21	63*	-10	1	-5	-3
COC(=O)c1c(-c2ccccc2)csc1NC(=O)c1ccco1	-6	-12	1.1	-3	-7
Cn1c(Cl)c(C(=O)Nc2ccc(Cl)cc2)c2ccccc21	2	-11	1	-13	-2
O=c1c2cn[nH]c2nc(SCc2ccccc2F)n1-c1ccc(Br)cc1	79*	-14	1	-23	-3
O=C1c2ccccc2C(Nc2ccc(F)cc2F)N1CCN1CCOCC1 (stereo not given)	4	-5	1	0	-1
C/C(=N\Nc1nc2ccccc2s1)c1ccc2c(c1)OCO2	16	-10	1	-2	-2
CC1CCCCC1NC(=O)/C(C#N)=C/c1ccccc1F (stereo not given)	73*	6	1	-37	-5
S=c1[nH]nc(COc2ccccc2)n1/N=C/c1cccnc1	-1	-8	1	-2	-5
CCc1ccc(NS(=O)(=O)c2ccc(OC)c(C)c2)cc1	59*	-14	1	8	-3
COc1ccccc1/C=C/C=N/NC(=O)CCn1nnc2ccccc21	5	-6	1	-17	4
CNC(=S)Nc1ccc(C23CC4CC(CC(C4)C2)C3)cc1	68*	-15	1	-34	-2
COc1ccc(Sc2nc(-c3ccccc3)ncc2C(=O)O)cc1	-12	-3	1	7	-3
S=C(Nc1ccccc1)Nc1cccc(Br)c1	22	2	1.1	20	-5
O=C(NC(=S)Nc1cccc(NC(=O)c2ccccc2)c1)c1cccc([N+](=O)[O-])c1	11	3	1	-3	4
C/C(CC(=O)Nc1ccccc1Br)=N\NC(=O)C(=O)N1CCCC1	8	66*	1	1	4
O=c1oc(/C=C/c2ccco2)nc2sc3c(c12)CCC3	-17	-9	1	63*	-1
CCOc1nc(-c2ccccc2Cl)ccc1C#N	8	-6	1	-9	2
O=C(C[n+]1ccccc1)c1ccc(-c2ccccc2)cc1	10	-7	1	-17	-2
CC(C)NC(=O)c1cc(-c2ccc(Br)cc2)on1	21	-16	1.1	-3	-5
CC1(C(=O)OCC(=O)c2c[nH]c3ccccc23)CC1(Cl)Cl (stereo not given)	67*	-2	1	-12	2
C#CC(C)(CC)NC(=O)Cn1nnc(-c2ccc(S(C)(=O)=O)cc2)n1 (stereo not given)	-11	-6	1.1	4	-5
O=C(c1ccco1)N(CC1CCCO1)c1nc(-c2ccccc2)cs1 (stereo not given)	18	0	1	-15	-2
Cc1ccc(S(=O)(=O)CNC(=S)c2cccc(Cl)c2)cc1	69*	1	1	11	-1
Cc1ccc([N+](=O)[O-])cc1NC(=O)CCSc1ccc(Cl)cc1	26	-15	1	-2	-4
